Test [1] can be described thus: reduced viability of SK-BR-3 breast cancer cells – cell-based, 24 h, human, pilot screen (AID 572;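 active = viability at or below 10% of carrier control in both of two separate runs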;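 also: compound exposure lasted between 18 and 24 h rather than exactly 24 h; 100% = carrier-treated control wells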). The note with it: SK-BR-3 viability, CellTiter-Glo luminescence, at 10 µM, stronger effect = lower value. A general note: In ATP-based viability assays light output follows the ATP content of the culture.
A short description of test [2]: HUVEC growth inhibition – cell-based, human, primary screen (AID 575;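 active = viability at or below 30% in both replicate assays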;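 also: 100% = median of untreated cell wells with 0.1% DMSO on each plate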). The note with it: HUVEC proliferation, CellTiter-Glo luminescence, 72 h; at 10 µM; stronger effect = lower value. Put shortly: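 Test system: primary human umbilical vein endothelial cells; medium: endothelial basal medium with 2% FBS plus growth supplements; dosing: 10 µM compound only; times: 72 h treatment at 37 °C; signal: CTG luminescence; read-out: % viability relative to median vehicle-well signal on each plate; control set: vehicle and MePR control wells; plate: 384-well, collagen-coated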

Test [3] in a line: H69AR cell proliferation blockers – human, duplicate replicates, primary screen (AID 580;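 active = viability at or under a set limit in both replicates, limit being median viability minus 3 SD, cut at about 48% in these data, passing the limit was not always enough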;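 also: 100% = mean luminescence of untreated wells and 0% = no signal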). The note with it: H69AR lung tumor cells viability, ATP luminescence, 72 h; at 10 µM; stronger effect = lower value.
Test [4] in a line: MRP1 drug-resistance reversers in H69AR cells – cell-based, doxorubicin co-treatment, pilot screen (AID 601;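 active = viability loss from added drug above about 55%, and viability with drug at most 40%, in both replicates, limit read from the data, passing the limit was not always enough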). The note with it: CellTiter-Glo, 72 h, at 10 µM; for differential viability (reversal): stronger effect = higher value.
Test [5] is described as follows: yeast transport mutant growth inhibition pilot in 384-well plates, post-Golgi transport modulator project (AID 636; in the data active = inhibition above about 31%). Conditions: absorbance 615 nm, about 18 h, stronger effect = higher value.
A short description of test [6]: growth suppression of yeast trafficking mutant, preliminary HTS, modulators of trafficking downstream of Golgi apparatus project, 1536-format plate, OD 615 nm (AID 637). Conditions: yeast transport mutant growth, absorbance 615 nm, 18 h; stronger effect = higher value.
Setting [7] is: H69AR cells + 2 uM doxorubicin, measured here: viability with 2 uM doxorubicin, stronger effect = lower value.
Setting [8] is: H69AR cells, compound alone cytotoxicity.

Calls of active or inactive are those of the source. Rule as the data show it, unless noted: active = inhibition above about 30%; inactive = the rest.

As usually defined, the viability is a read-out of living cells in per cent, often relative to untreated cells. Usually inhibition stands for the change of the read-out against control, counted positive when it falls. In the case of `O=C(CSc1nnc(NC(=O)C2CCC2)s1)NC1CC1`, the viability is 100% (inactive) in test [1]; 106% (inactive) in test [2]; 106% (inactive) in test [3]; 93.4% in test [4] (setting [7]); 106% in test [4] (setting [8]). The differential viability (reversal) in test [4] (H69AR cells + 2 uM doxorubicin) was 12.2% (inactive). For the same compound, the values for the inhibition in test [5] and in test [6] were -6.76% (inactive) and 2% (inactive), respectively.

On to `Brc1c(NC2=NCCN2)ccc2nccnc12`, for which the viability in test [1] was 105% (inactive); in test [2] it was 106% (inactive); in test [3] it was 95% (inactive); in test [4] (setting [7]) it was 102%; in test [4] (setting [8]) it was 95%. Besides, the differential viability (reversal) in test [4] (H69AR cells + 2 uM doxorubicin) was -7.09% (inactive). Besides, the values for the inhibition in test [5] and in test [6] were -0.39% (inactive) and 15.3% (inactive), respectively.

In the case of `CN(C)CCC=C1c2ccccc2CCc2ccccc21`, the viability is 95% (inactive) in test [1]; 60.6% (inactive) in test [2]; 82.3% (inactive) in test [3]; 74.3% in test [4] (setting [7]); 82.3% in test [4] (setting [8]). Moreover, the differential viability (reversal) in test [4] (H69AR cells + 2 uM doxorubicin) is 8.06% (inactive). The inhibition in test [5] was -3.12% (inactive); in test [6] it was -1.67% (inactive).

With `CC(C)NC(=O)Nc1cccs1`, the viability in test [1] was 115% (inactive); in test [2], 99.5% (inactive); in test [3], 92.1% (inactive); in test [4] (setting [7]), 95.6%; in test [4] (setting [8]), 92.1%. For the same compound, the differential viability (reversal) in test [4] (H69AR cells + 2 uM doxorubicin) was -3.51% (inactive). Besides, the results for the inhibition in test [5] and in test [6] were 2.47% (inactive) and -0.82% (inactive), respectively.

`CCc1ccccc1OCCCCN1CCCC1`: the viability was 124% (inactive) in test [1]; 82% (inactive) in test [2]; 89.1% (inactive) in test [3]; 78.2% in test [4] (setting [7]); 89.1% in test [4] (setting [8]). Moreover, in test [4] (H69AR cells + 2 uM doxorubicin), the differential viability (reversal) was 10.8% (inactive). The inhibition was -5.06% (inactive) in test [5] and -1.97% (inactive) in test [6].

On to `O=S(=O)(Nn1cnnc1)c1ccccc1Cl`, for which the viability in test [1] is 84% (inactive); in test [2], 109% (inactive); in test [3], 89.3% (inactive); in test [4] (setting [7]), 92.7%; in test [4] (setting [8]), 89.3%. In addition, in test [4] (H69AR cells + 2 uM doxorubicin), the differential viability (reversal) is -3.4% (inactive). Also, the inhibition was 4% (inactive) in test [5] and 7.09% (inactive) in test [6].

For the compound `COC(=O)CNc1nc(C2CC2)nc2c1nnn2Cc1ccccc1Cl`, the viability is 89% (inactive) in test [1]; 84.9% (inactive) in test [2]; 94.7% (inactive) in test [3]; 97% in test [4] (setting [7]); 94.7% in test [4] (setting [8]). The differential viability (reversal) in test [4] (H69AR cells + 2 uM doxorubicin) was -2.29% (inactive). Also, the results for the inhibition in test [5] and in test [6] were -9.04% (inactive) and 1.13% (inactive), respectively.

For `CCOc1ccccc1-c1nc(-c2ccc(C)nc2OC)no1`, the viability in test [1] is 123% (inactive); in test [2] it was 95.9% (inactive); in test [3], 81.9% (inactive); in test [4] (setting [7]), 82.2%; in test [4] (setting [8]), 81.9%. Further, in test [4] (H69AR cells + 2 uM doxorubicin), the differential viability (reversal) is -0.315% (inactive). The inhibition in test [5] is -0.78% (inactive); in test [6] it was 5.74% (inactive).

In the case of `O=C(CCCCn1c(=O)c2ccccc2n(Cc2ccc(Cl)cc2)c1=O)NCc1ccco1`, the viability is 100% (inactive) in test [1]; 38.6% (inactive) in test [2]; 29.6% (active) in test [3]; 43% in test [4] (setting [7]); 29.6% in test [4] (setting [8]). The differential viability (reversal) in test [4] (H69AR cells + 2 uM doxorubicin) was -13.4% (inactive). In addition, the inhibition in test [5] was -1.17% (inactive); in test [6] it was -2.95% (inactive).

As for `Cc1[nH]c2ccc(F)cc2c(=O)c1SC(F)(F)C(F)C(F)(F)F` (centres undefined), the viability in test [1] was 72% (inactive); in test [2] it was 92.5% (inactive); in test [3], 83.3% (inactive); in test [4] (setting [7]), 97.6%; in test [4] (setting [8]), 83.3%. The differential viability (reversal) in test [4] (H69AR cells + 2 uM doxorubicin) was -14.3% (inactive). Besides, the inhibition in test [5] was -5.95% (inactive); in test [6] it was -5.27% (inactive).

In the case of `CCOCCCNC(=O)C1CC(=O)N(C2CCCC2)C1` (centres undefined), the viability in test [1] was 98% (inactive); in test [2], 97.7% (inactive); in test [3], 94.6% (inactive); in test [4] (setting [7]), 90.5%; in test [4] (setting [8]), 94.6%. Besides, the differential viability (reversal) in test [4] (H69AR cells + 2 uM doxorubicin) is 4.13% (inactive). The inhibition in test [5] was -0.91% (inactive); in test [6] it was 1.15% (inactive).

As for `CN(C)c1ccc(NC(=O)Nc2cccc(Cl)c2)cc1`, the viability in test [1] is 83% (inactive); in test [2] it was 99.9% (inactive); in test [3], 88.7% (inactive); in test [4] (setting [7]), 84.7%; in test [4] (setting [8]), 88.7%. For the same compound, the differential viability (reversal) in test [4] (H69AR cells + 2 uM doxorubicin) is 3.98% (inactive). The inhibition was -6.71% (inactive) in test [5] and 4.55% (inactive) in test [6].

Take `CCN(CC(=O)Nc1ccc2c(c1)OCCO2)Cc1cc(=O)oc2cc(C)c(C)cc12`: the viability is 93% (inactive) in test [1]; 82.2% (inactive) in test [2]; 73.8% (inactive) in test [3]; 68% in test [4] (setting [7]); 73.8% in test [4] (setting [8]). Further, the differential viability (reversal) in test [4] (H69AR cells + 2 uM doxorubicin) is 5.8% (inactive). For the same compound, the inhibition in test [5] is -5.75% (inactive); in test [6], 3.09% (inactive).

`Cc1cc(C(=O)Nc2cccnc2)no1`: the viability in test [1] was 99% (inactive); in test [2], 101% (inactive); in test [3], 98.3% (inactive); in test [4] (setting [7]), 98%; in test [4] (setting [8]), 98.3%. Further, the differential viability (reversal) in test [4] (H69AR cells + 2 uM doxorubicin) was 0.295% (inactive). The inhibition was 3.78% (inactive) in test [5] and -2.18% (inactive) in test [6].

As for `COCc1nnc(SCC(=O)NC(C)c2ccccc2)n1-c1ccccc1` (centres undefined), the viability in test [1] is 84% (inactive); in test [2], 101% (inactive); in test [3], 100% (inactive); in test [4] (setting [7]), 105%; in test [4] (setting [8]) it was 100%. In addition, the differential viability (reversal) in test [4] (H69AR cells + 2 uM doxorubicin) was -5.31% (inactive). Also, the inhibition in test [5] is -4.66% (inactive); in test [6], 1.27% (inactive).

With `N#Cc1c(N)oc(-c2cccs2)c1-c1cccs1`, the viability is 107% (inactive) in test [1]; 107% (inactive) in test [2]; 95% (inactive) in test [3]; 93.2% in test [4] (setting [7]); 95% in test [4] (setting [8]). Besides, in test [4] (H69AR cells + 2 uM doxorubicin), the differential viability (reversal) was 1.77% (inactive). For the same compound, the inhibition in test [5] was -6.93% (inactive); in test [6], -3.82% (inactive).

With `Cc1cnc(NC(=O)C2=C(O)c3ccccc3S(=O)(=O)N2C)s1`, the viability in test [1] was 102% (inactive); in test [2], 84% (inactive); in test [3] it was 89.9% (inactive); in test [4] (setting [7]) it was 89.3%; in test [4] (setting [8]) it was 89.9%. The differential viability (reversal) in test [4] (H69AR cells + 2 uM doxorubicin) is 0.62% (inactive). The figures for the inhibition in test [5] and in test [6] were 3.51% (inactive) and -2.83% (inactive), respectively.

Take `C=CCn1c(=O)c2ccccc2n2c(SC(C)C(=O)Nc3nc(-c4ccccc4)cs3)nnc12` (centres undefined): the viability in test [1] is 66% (inactive); in test [2] it was 65.7% (inactive); in test [3], 79.6% (inactive); in test [4] (setting [7]) it was 81.9%; in test [4] (setting [8]), 79.6%. Further, the differential viability (reversal) in test [4] (H69AR cells + 2 uM doxorubicin) is -2.34% (inactive). Besides, the inhibition in test [5] is 2.6% (inactive); in test [6], 5.41% (inactive).

The record behind these values is PubChem BioAssay.
